15 molecules from ChEMBL document CHEMBL1649390, “New (RS)-benzoxazepin-purines with antitumour activity: The chiral switch from (RS)-2,6-dichloro-9-[1-(p-nitrobenzenesulfonyl)-1,2,3,5-tetrahydro-4,1-benzoxazepin-3-yl]-9H-purine” (Eur J Med Chem, 2011) can be followed below.

As a reminder, the IC50 is the concentration needed to halve the response being measured. What is called viability is the share of living cells, or the viability signal relative to a control.

Data set [1] relates to MDA-MB-231. Briefly: Cytotoxicity against human MDA-MB-231 cells expressing high level of p53 […]. Format: functional, cell-based.
For data set [2], the system named is MCF7. Put plainly: Induction of apoptosis in human MCF7 cells assessed as cell viability at IC50 concentration after 24 hrs using V-FITC and propidium iodide staining by flow cytometry (reference value: 90.42 +/- 0.63 %). Format: functional. In general terms: In flow cytometry, cells or beads pass a laser one at a time.
Data set [3] is described as follows: Cytotoxicity against human MCF10A cells […] by SRB assay. The data set is classed as cell-based. Particulars: MCF-10A. For orientation: In SRB staining, fixed cells bind dye roughly in proportion to their protein.
The test system of data set [4] is MCF7. Put plainly: Induction of apoptosis in human MCF7 cells assessed as early apoptotic cells at IC50 concentration after 48 hrs using V-FITC and propidium iodide staining by flow cytometry relative to control. Format: functional.
A short description of data set [5]: Therapeutic index, ratio of IC50 for human MCF10A cells to IC50 for human MCF7 cells expressing wild type p53 and ras mutant. Conditions: MCF10A cells versus MCF7 cells (wild type p53, ras mutant), read-out: Ratio IC50. Format: cell-based. The method in brief: (§1)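 Ratio of IC50 in non-tumour MCF-10A to IC50 in the tumour line, both from the SRB growth assay described for cytotoxicity.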

For data set [6], the system named is MCF7. Put plainly: Induction of apoptosis in human MCF7 cells assessed as early apoptotic cells at IC50 concentration after 24 hrs using V-FITC and propidium iodide staining by flow cytometry relative to control. Format: functional.
Data set [7] deals with MCF7. Briefly: Cytotoxicity against human MCF7 cells expressing wild type p53 and ras mutant […]. The data set is classed as functional, cell-based.
For data set [8], the system named is MCF7. Briefly: Induction of apoptosis in human MCF7 cells assessed as late apoptotic cells at IC50 concentration after 24 hrs using V-FITC and propidium iodide staining by flow cytometry (reference value: 0.03 +/- 0.01 %). Format: functional.
The test system of data set [9] is MCF7. Put plainly: Induction of apoptosis in human MCF7 cells assessed as necrotic cells at IC50 concentration after 24 hrs using V-FITC and propidium iodide staining by flow cytometry (reference value: 9.55 +/- 0.21 %). The data set is classed as functional.
Data set [10] concerns MCF7. Briefly: Induction of apoptosis in human MCF7 cells assessed as necrotic cells at IC50 concentration after 48 hrs using V-FITC and propidium iodide staining by flow cytometry (reference value: 12.61 +/- 7.50 %). The data set is classed as functional.
Data set [11] is described as follows: Therapeutic index, ratio of IC50 for human MCF10A cells to IC50 for human MDA-MB-231 cells expressing high level of p53. Format: cell-based. Conditions: MCF10A cells versus MDA-MB-231 cells (high level of p53), read-out: Ratio IC50. The gist of the method: as §1
The subject of data set [12] is MCF7. Put plainly: Induction of apoptosis in human MCF7 cells assessed as viable cells at IC50 concentration after 48 hrs using V-FITC and propidium iodide staining by flow cytometry (reference value: 86.26 +/- 7.25 %).
The subject of data set [13] is MCF7. Briefly: Induction of apoptosis in human MCF7 cells assessed as late apoptotic cells at IC50 concentration after 24 hrs using V-FITC and propidium iodide staining by flow cytometry (reference value: 1.11 +/- 0.24 %). The data set is classed as functional.
The test system of data set [14] is MCF7. Put plainly: Cell cycle arrest in human MCF7 cells assessed as accumulation at S phase after 48 hrs using propidium iodide staining by flow cytometry (reference value: 8.55 +/- 0.40 %). Format: functional.
The nature of data set [15]: Cell cycle arrest in human MCF10A cells assessed as accumulation at S phase after 48 hrs using propidium iodide staining by flow cytometry (reference value: 21.78 +/- 0.46 %). Conditions: mcf-10a. The data set is classed as ADME, cell-based.
The test system of data set [16] is MCF7. Briefly: Cell cycle arrest in human MCF7 cells assessed as accumulation at G0/G1 phase after 48 hrs using propidium iodide staining by flow cytometry (reference value: 89.88 +/- 1.73 %). Format: functional.
The test system of data set [17] is MCF7. Briefly: Cell cycle arrest in human MCF7 cells assessed as accumulation at G2/M phase after 48 hrs using propidium iodide staining by flow cytometry (reference value: 1.57 +/- 2.12 %). The data set is classed as functional.
The nature of data set [18]: Cell cycle arrest in human MCF10A cells assessed as accumulation at G2/M phase after 48 hrs using propidium iodide staining by flow cytometry (reference value: 12.55 +/- 0.68 %). The data set is classed as ADME, cell-based. Particulars: mcf-10a.
Data set [19] deals with MDA-MB-231. Put plainly: Cell cycle arrest in human MDA-MB-231 cells assessed as accumulation at S phase after 48 hrs using propidium iodide staining by flow cytometry (reference value: 26.35 +/- 0.03 %). The data set is classed as functional.
The nature of data set [20]: Cell cycle arrest in human MCF10A cells assessed as accumulation at G0/G1 phase after 48 hrs using propidium iodide staining by flow cytometry (reference value: 65.70 +/- 1.14 %). Format: ADME, cell-based. Conditions: mcf-10a.
The test system of data set [21] is MDA-MB-231. Briefly: Cell cycle arrest in human MDA-MB-231 cells assessed as accumulation at G0/G1 phase after 48 hrs using propidium iodide staining by flow cytometry (reference value: 42.06 +/- 0.01 %). Format: functional.
Data set [22] has as its system MDA-MB-231. Put plainly: Cell cycle arrest in human MDA-MB-231 cells assessed as accumulation at G2/M phase after 48 hrs using propidium iodide staining by flow cytometry (reference value: 31.59 +/- 0.03 %). The data set is classed as functional.

SMILES strings stand for the structures.

As to `O=S(=O)(c1ccccc1NO)N1CC(n2cnc3c(Cl)nc(Cl)nc32)OCc2ccccc21` (racemic), the IC50 in data set [1] turned out to be 487 nM; in data set [3], 1230 nM; in [7], 1530 nM. Moreover, the Activity in [2] worked out at 90.86%; in data set [4], 18.73%; in [6] it was 0%; in [8], 0.11%; in data set [9], 9.11%; in [10] it was 5.52%. For the same molecule, in data set [13], the Activity came to 4.92%. In addition, the results for the selectivity ratio in data set [5] and in [11] were 0.8 and 2.53, respectively. Further, in [12], the viability came to 70.82%.
Consider `O=[N+]([O-])c1ccccc1S(=O)(=O)N1CC(n2cnc3nc(Cl)nc(Cl)c32)OCc2ccccc21` (racemic), for which the IC50 in data set [1] worked out at 318 nM; in data set [3], 1260 nM; in data set [7], 990 nM. Moreover, the Activity in [2] came to 95.03%; in data set [4], 13.93%; in data set [6] it was 0.02%; in data set [8] it was 0.02%; in data set [9], 4.94%; in [10], 2.48%. Besides, the Activity in data set [13] stood at 3.8%. Besides, the selectivity ratio amounted to 1.27 in data set [5] and 4 in data set [11]. In [12], the viability is 79.78%.
Regarding `O=[N+]([O-])c1ccccc1S(=O)(=O)N1CC(n2cnc3c(Br)ncnc32)OCc2ccccc21` (racemic), the Activity was 91.95% in data set [2]; 24.43% in data set [4]; 0% in [6]; 0% in data set [8]; 8.04% in [9]; 3.76% in data set [10]. In addition, the Activity in data set [13] is reported as 4.19%. In data set [7], this molecule gave an IC50 of 3620 nM. Further, the viability in data set [12] is 67.6%.
Take `CC(=O)O[C@H]1C(=O)[C@@]2(C)[C@H]([C@H](OC(=O)c3ccccc3)[C@]3(O)C[C@H](OC(=O)[C@H](O)[C@@H](NC(=O)c4ccccc4)c4ccccc4)C(C)=C1C3(C)C)[C@]1(OC(C)=O)CO[C@@H]1C[C@@H]2O` [PACLITAXEL]: the Activity in data set [14] was 19.01%; in data set [15], 39.75%; in data set [16], 62.48%; in data set [17] it was 18.5%; in data set [18] it was 23.5%; in [19] it was 0%. Moreover, the Activity in data set [20] amounted to 36.76%; in data set [21], 100%; in data set [22], 0%.
Regarding `O=[N+]([O-])c1ccc(S(=O)(=O)N2CC(n3cnc4c(Br)ncnc43)OCc3ccccc32)cc1` (racemic), the Activity was found to be 95.7% in data set [2]; 35.64% in data set [4]; 0.01% in data set [6]; 0.01% in [8]; 4.26% in data set [9]; 10.92% in data set [10]. Moreover, in [13], the Activity is 2.4%. In data set [7], the IC50 is 1230 nM. Also, the viability in [12] stood at 51.04%.
In [7], `Cc1cn(C2CN(S(=O)(=O)c3ccc([N+](=O)[O-])cc3)c3ccccc3CO2)c(=O)[nH]c1=O` (stereo not drawn) gave an IC50 of 39800 nM.
On to `O=c1[nH]cc(F)c(=O)[nH]1` [FLUOROURACIL], for which the Activity in data set [14] stood at 6.06%; in data set [15] it was 55.74%; in data set [16], 87.4%; in data set [17] it was 8.06%; in [18], 9.56%; in data set [19] it was 35.39%. In addition, the Activity in [20] came to 34.2%; in [21], 38.98%; in data set [22], 25.63%.
Consider `Clc1nc(Sc2ccccc2)c2ncn(C3CNc4ccccc4CO3)c2n1` (racemic), for which the Activity was 83.09% in data set [2]; 15.81% in [4]; 0.07% in data set [6]; 0.07% in [8]; 7.55% in data set [9]; 4.01% in data set [10]. In addition, the Activity in [13] was found to be 3.88%. This molecule had an IC50 in data set [7] of 13800 nM. The viability in [12] is recorded as 76.3%.
In the case of `Cc1cn(C2C[S+]([O-])c3ccccc3CO2)c(=O)[nH]c1=O` (racemic), the IC50 in [7] stood at 30000 nM.
The same measure, in the same setting: for `Cc1cn(C2CS(=O)(=O)c3ccccc3CO2)c(=O)[nH]c1=O` (racemic) the value was 12700 nM.
As to `c1ccc(Sc2nc(Sc3ccccc3)c3ncn(C4CNc5ccccc5CO4)c3n2)cc1` (racemic), the Activity in [2] amounted to 87.29%; in [4], 18.64%; in data set [6], 0%; in [8], 0.07%; in data set [9], 12.68%; in data set [10] it was 4.98%. Also, the Activity in data set [13] is recorded as 4.52%. The molecule also displayed an IC50 in data set [7] of 9710 nM. Further, the viability in data set [12] was 71.84%.
Regarding `O=[N+]([O-])c1ccccc1S(=O)(=O)N1CC(n2cnc3c(Cl)nc(Cl)nc32)OCc2ccccc21` (racemic), the IC50 in data set [1] turned out to be 280 nM; in data set [3], 1530 nM; in data set [7], 383 nM. The Activity in data set [2] is on record as 91.65%; in data set [4] it was 19.61%; in data set [6] it was 0.01%; in [8] it was 0.01%; in [9], 8.33%; in data set [10], 3.43%. Moreover, the Activity in data set [13] is 2.64%. For the same molecule, the selectivity ratio in data set [5] was determined as 4; in [11], 5.5. The viability in [12] worked out at 74.31%.
`Nc1ccccc1S(=O)(=O)N1CC(n2cnc3c(Cl)nc(Cl)nc32)OCc2ccccc21` (racemic): the IC50 in data set [1] stood at 467 nM; in data set [3], 1520 nM; in [7], 820 nM. In addition, the Activity in [2] worked out at 82.1%; in data set [4], 18.89%; in data set [6], 0.02%; in data set [8], 0.28%; in data set [9], 17.61%; in data set [10] it was 1.99%. For the same molecule, the Activity in data set [13] is 2.77%. Besides, the results for the selectivity ratio in [5] and in data set [11] were 1.85 and 3.25, respectively. The viability in [12] was determined as 76.34%.
Turning to `Cc1cn(C2CN(S(=O)(=O)c3ccccc3[N+](=O)[O-])c3ccccc3CO2)c(=O)[nH]c1=O` (racemic), the IC50 in data set [7] was determined as 45200 nM.
Consider `COC(CN(c1ccccc1CO)S(=O)(=O)c1ccc([N+](=O)[O-])cc1)n1cnc2c(Cl)nc(Cl)nc21` (racemic), for which the IC50 in data set [1] was determined as 409 nM; in [3] it was 1860 nM; in [7] it was 355 nM. Further, the Activity in [2] came out at 94.76%; in data set [4], 43.3%; in data set [6] it was 0.02%; in data set [8], 0.18%; in data set [9], 4.88%; in data set [10], 4.81%. The Activity in [13] is 2.17%. The selectivity ratio in data set [5] came to 5.25; in [11] it was 4.55. Also, the viability in data set [12] was found to be 49.71%.
